Reference: PMC3501882 (Diabetes, 2012)
Residues, ends and D or L forms follow the SMILES beside them.

Assays:
[1] = assay type: physicochemical; settings: poorly soluble peptides were used as suspensions in assays
BDC-2.5 T-cell clone = assay: IFN-γ response of T-cell clone to antigen; assay type: cell-based, NOD mouse; settings: for IFN-γ response of BDC-2.5 to peptide (in words): increasing peptide concentrations, before and after TGase treatment, Fig. 1B, 1C
PD-12.4.4 T-cell clone = assay: IFN-γ response of insulin-reactive T-cell clone to antigen; assay type: cell-based, NOD mouse; settings: for IFN-γ response of PD-12.4.4 to peptide (in words): increasing peptide concentrations, Fig. 1A, 1D
[2] = test system: CD4 T cells from BDC-2.5 TCR-Tg mice; assay: T-cell proliferation assay; assay type: cell-based, mouse; settings: for Proliferative response of BDC-2.5 TCR-Tg CD4 T cells (in words): Fig. 2A, WE14 at 200 μg/mL (120 μmol/L)
In short: (§1)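 Spleen cells from TCR-transgenic NOD mice (2–5 months old) labeled with 2.5 μmol/L CFSE. Cultured at 1 × 10^6/well with peptide antigen, medium, or anti-CD3ε 0.1 μg/mL for 4 days. Cells stained for CD4 and analysed by flow cytometry, gated on CD4/lymphocyte events. Read-out: percentage of divided cells, mean and SD per mouse over two independent experiments.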

[3] = test system: CD4 T cells from BDC-6.9 TCR-Tg mice; assay: T-cell proliferation assay; assay type: cell-based, mouse; settings: Fig. 2A; negative control T cells
In short: as §1

[4] = test system: guinea pig transglutaminase; settings: increasing putrescine 0.06–15.6 mmol/L in the reaction mixture; gel lanes 2–10

Row | Compound | Solubility in water (in words) [1] | IFN-γ response of BDC-2.5 to peptide (in words) (BDC-2.5 T-cell clone) | IFN-γ response of PD-12.4.4 to peptide (in words) (PD-12.4.4 T-cell clone) | Proliferative response of BDC-2.5 TCR-Tg CD4 T cells (in words) [2] | further results
1 | CSCC[C@H](NC(=O)[C@H](CCCNC(=N)N)NC(=O)[C@H](CO)NC(=O)[C@@H](N)Cc1c[nH]c2ccccc12)C(=O)N[C@@H](CC(=O)O)C(=O)N[C@@H](CCC(N)=O)C(=O)N[C@@H](CC(C)C)C(=O)N[C@@H](C)C(=O)N[C@@H](CCCCN)C(=O)N[C@@H](CCC(=O)O)C(=O)N[C@@H](CC(C)C)C(=O)N[C@H](C(=O)N[C@@H](C)C(=O)N[C@@H](CCC(=O)O)C(=O)O)[C@@H](C)O [WE14] (H-WSRMDQLAKELTAE-OH) | solubilized directly in sterile water | – | – | – | –
2 | DTKVMKCVLEVISD [ChgA29–42] | only poorly soluble in water | not antigenic | not antigenic at higher or lower peptide concentrations | no proliferative response | Effect of TGase treatment on antigenicity of the peptide (BDC-2.5 T-cell clone; BDC-2.5 (for WE14 also BDC-10.1 and BDC-9.46), IFN-γ ELISA): did not lead to an increase of antigenicity; IFN-γ response of PD-12.4.4 to peptide at 66 μg/mL (PD-12.4.4 T-cell clone; 66 μg/mL (42 μmol/L), in the absence of TGase): very small PD-12.4.4 response; Proliferative response of BDC-6.9 TCR-Tg CD4 T cells (in words) [3]: no proliferative response
3 | FVKQHLCGSHLVEALYLVCGERGFFYTPMS [insulin B-chain] | only poorly soluble in water | remain inactive | responded | – | Effect of TGase treatment on PD-12.4.4 response (PD-12.4.4 T-cell clone; Fig. 1D): not increased significantly
4 | EKAHRPIWARMDAKK | – | – | – | responded | –
5 | KCNTATCATQRLANFLVRSS [KS20] | – | remain inactive | did not respond | no proliferative response | Effect of TGase treatment of the peptide on T-cell proliferation ([2]; any peptide concentration tested, data not shown): did not alter the T-cell proliferation responses; Proliferative response of BDC-6.9 TCR-Tg CD4 T cells (in words) [3]: no proliferative response
6 | NCCCCN [putrescine] | – | – | – | – | Effect of putrescine on antigenicity of β-Mem positive control antigen (BDC-2.5 T-cell clone; data not shown): did not affect the antigenicity; Effect of inhibitor in TGase reaction on BDC-2.5 response to converted peptide (BDC-2.5 T-cell clone; increasing putrescine 0.06–15.6 mmol/L, Fig. 6A top, lanes 2–10): diminished T-cell responses; Effect of inhibitor on TGase-catalysed WE14 oligomerization [4]: decreasing peptide oligomerization
7 | WSRMDELAKELTAE [WE14-Q6E] | solubilized directly in sterile water | no better than unmodified WE14 | – | – | –
